Data taken from article PMC5708124 (Nature microbiology, 2017).

Key:
[1] = test system: PfMDR1 mutant lines versus parental ABS parasites (Dd2-B2, FCB); assay: Drug susceptibility profiling of HHQ-resistant lines in ABS parasites; format: cell-based, Plasmodium falciparum
[2] = test system: Pf ABS parasites and GAMs; conditions: cited from earlier work
[3] = test system: NF54^Pfs16 early-stage GAMs; assay: Luciferase-based early-stage gametocyte inhibition assay; format: cell-based, Plasmodium falciparum; conditions: in words
Outline: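 Gametocytes on day 1 of gametocytogenesis were set at 10% parasitemia and 0.5% Hct. They were kept in medium with 50 mM N-acetyl-D-glucosamine, refreshed daily. Compound was added at 0.4% DMSO final. Controls were DMSO (0% inhibition) and 5 μM puromycin (100% inhibition). After 72 h at 37°C in 5% O₂/5% CO₂/90% N₂, Steadylite was added, followed by 60 min lysis at room temperature and a luminescence read. Potency used serial dilutions up to 40 μM, three per log, on two independent occasions.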

[4] = test system: NF54^Pfs16 late-stage GAMs; assay: Image-based late-stage gametocyte inhibition assay; format: cell-based, Plasmodium falciparum; conditions: in words
Outline: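 Day-8 stage IV gametocytes were MACS-purified and set at 10% parasitemia and 0.1% Hct, with 0.4% DMSO final. They were incubated 72 h at 37°C in 5% O₂/5% CO₂/90% N₂, then stained overnight with MitoTracker Red CM-H₂XRos. Confocal imaging counted viable mature gametocytes per imaged area; 5 μM puromycin was the control. Screening used 2 μM in triplicate. Potency used serial dilutions up to 40 μM, three per log, on two independent occasions.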

[5] = test system: 3D7 (drug-sensitive) ABS parasites; assay: Imaging-based asexual blood stage high-throughput assay; format: cell-based, Plasmodium falciparum; conditions: read-out: ABS IC50; drug-sensitive 3D7, 72 h
Outline: (§1)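 Sorbitol-synchronized parasites were seeded at 2% parasitemia and 0.3% Hct and exposed to test compound for 72 h at 37°C in 5% O₂/5% CO₂/90% N₂. Cells were then permeabilized with 0.01% Triton X-100, 0.001% saponin and 5 mM EDTA, and stained with 0.5 μg/mL DAPI for at least 6 h at room temperature in the dark. Confocal imaging used 405 nm excitation. Parasites were counted from spot size and intensity. Two independent cultures.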

[6] = test system: Dd2 (multidrug-resistant) ABS parasites; assay: Imaging-based asexual blood stage high-throughput assay; format: cell-based, Plasmodium falciparum; conditions: read-out: ABS IC50; multidrug-resistant Dd2, 72 h
[7] = test system: NITD609-R^Dd2 clone #2 (PfATP4 mutant line); assay: Imaging-based asexual blood stage high-throughput assay; format: cell-based, Plasmodium falciparum; conditions: read-out: ABS IC50, 72 h
Outline: as §1

[8] = test system: HEK293 human embryonic kidney cell line; assay: HEK293 cytotoxicity; format: cell-based; conditions: at 40 μM, 72 h
Outline: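 Cells were grown in DMEM with 10% fetal calf serum and seeded at 2,000 cells/well, then left overnight at 37°C in 5% CO₂ to adhere. Test compound was added as a serial dilution with a maximum of 40 μM, at 0.4% DMSO final, for 72 h. Medium was then replaced with serum-free DMEM containing 44 μM resazurin for 4–6 h. Fluorescence was read at 530/595 nm. Two biological replicates.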

[9] = test system: compound-exposed Pf GAMs in Anopheles stephensi mosquitoes; assay: Membrane-feeding assay with A. stephensi mosquitoes; format: in vivo, Plasmodium falciparum
Outline: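 Day-12 gametocytes were treated 3 days at 1x or 3x their late-stage IC50, with compound refreshed daily, then held 4 days without compound. Controls were 0.25% DMSO and methylene blue at 3x. Stage V cultures (50% Hct, 0.01–0.16% parasitemia) were membrane-fed for 30 min to A. stephensi, kept at 26°C and 78% RH. Midguts were dissected on day 7–8, stained with mercurochrome and oocysts counted blind. Prevalence is the percentage of mosquitoes with at least one oocyst.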

male GAM exflagellation = assay: Male GAM exflagellation of GAM cultures used for membrane feeding; format: cell-based, Plasmodium falciparum; conditions: GAM cultures exposed at 3x late-stage IC50
[10] = test system: P. berghei ANKA MRA868 ABS parasites; assay: 4-day Peters test; format: in vivo, P. berghei in CD-1 mice; conditions: 4 doses, 96 h post infection
Outline: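 Female CD-1 mice (5 weeks old, 22–25 g; four per group) were infected intraperitoneally with 1x10⁶ parasites. The test compound was given intraperitoneally at 2, 24, 48 and 72 h after infection, in 20% DMSO in water. Controls were solvent only and DHA at 30 mg/kg. Parasitemia was read by microscopy at 96 h. Groups were randomized and blinded. The 100 mg/kg groups were tested once.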

[11] = test system: P. berghei ANKA MRA868 GAMs, Anopheles stephensi mosquitoes; assay: In vivo transmission-blocking effect; set-up: species or system P. berghei in CD-1 mice; conditions: mice given two doses 12 h apart: 100 mg/kg GNF compounds, 30 mg/kg DHA
Dd2-B2 parasites = assay: Heme fractionation assay; format: cell-based, Plasmodium falciparum
[12] = test system: PfMDR1^selY290F parasites; assay: Heme fractionation assay; format: cell-based, Plasmodium falciparum; conditions: PfMDR1^selY290F
Outline: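 Early ring-stage, sorbitol-synchronized parasites were exposed to test compound at 0.1, 0.25, 0.5, 1 and 2x the ABS IC50. Heme species were fractionated and normalized to the number of cells analyzed, counted by flow cytometry of an aliquot. Significance was tested by two-tailed t-tests.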

Dd2-B2 late rings = assay: Hb endocytosis by Western blot; format: cell-based, Plasmodium falciparum; conditions: 5′ the IC50 for 5 h, normalized to DMSO control
Outline: (§2)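 Sorbitol-synchronized parasites were exposed to test compound at 5x IC50 for 5 h, starting at the late ring stage. Lysates were blotted to nitrocellulose and probed overnight at 4°C with rabbit anti-human Hb (1:5,000) and anti-β-actin (1:2,000). Detection was by ECL. Hb band intensities were normalized to β-actin and compared with untreated controls. Repeated on 3–4 independent occasions.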

[13] = test system: PfMDR1^selY290F late rings; assay: Hb endocytosis by Western blot; format: cell-based, Plasmodium falciparum; conditions: 5′ the IC50 for 5 h
Outline: as §2

[14] = test system: cultured P. berghei liver-stage parasites; conditions: cited from earlier work
[15] = all exposure levels up to 2′ IC50, 32 h

With `CC(=O)N1CCN(c2ccc(CN(C(=O)/C=C/c3ccc(C(C)(C)C)cc3)[C@@H](Cc3ccccc3)C(=O)N3CCN(Cc4ccc(C#N)cc4)CC3)cc2)CC1` [ACT-451840] the “fold decreased susceptibility versus Dd2-B2” value ([1]; PfMDR1^edF1072L) was 16 fold, the “fold decreased susceptibility versus Dd2-B2” value ([1]; PfMDR1^edS1075I) was 5.5 fold and the “fold decreased susceptibility versus Dd2-B2” value ([1]; PfMDR1^selY290F) was 45 fold. For the same compound, the “activity against Pf ABS parasites and GAMs” value [2] was “low nanomolar”.

With `CCOC(=O)C1=C(C)NC2=C(C(=O)CC(c3ccc(OC)c(OC)c3)C2)C1c1ccccc1Cl` (centres unmarked) [GNF-Pf-5660] the early-stage gametocytocidal activity [3] was “potent”, the late-stage gametocytocidal activity [4] was “potent” and the IC50 [5] was < 25 nM. For the same compound, the IC50 [6] was < 25 nM, the IC50 [7] was < 25 nM and the “inhibition of HEK293 cells” value [8] was “no inhibition”. The “reduction in oocyst density per infected mosquito midgut” value ([9]; GAMs pre-treated at 3x late-stage IC50) was 95–99%, the “reduction in infection prevalence (percentage of infected mosquitoes)” value ([9]; GAMs pre-treated at 3x late-stage IC50, 3 days, then 4 days without compound) was 97% and the “reduction in male GAM exflagellation rates” value (male GAM exflagellation) was 98%. The “reduction of parasitemia compared to vehicle-treated mice” value ([10]; 70 mg/kg intraperitoneal) was 22%, the “reduction of parasitemia compared to vehicle-treated mice” value ([10]; 100 mg/kg intraperitoneal) was 65% and the “reduction in oocyst burden” value [11] was 21%. For the same compound, the “reduction in the number of infected mosquitoes” value [11] was 25%, the “fold increase in IC50 compared to parental Dd2-B2” value ([1]; GNF-Pf-5660-selected clone 2B6H1, PfMDR1 Y290F (AB 100%)) was 248 fold and the “fold decrease in Hz levels compared with untreated controls” value (Dd2-B2 parasites; 0.1′ the IC50 value) was 1.5 fold. For the same compound, the “fold reduction in Hz levels” value (Dd2-B2 parasites; 0.25′ to 2′ IC50) was 2.3 fold, the “Hb concentration per parasite” value (Dd2-B2 parasites; [15]) was “unchanged” and the “free heme concentration per parasite” value (Dd2-B2 parasites; [15]) was “unchanged”. For the same compound, the “fold higher exposure levels than in Dd2-B2 giving similar profile of reduced Hz and total heme iron” value [12] was > 160 fold, the “reduction of Hb levels within parasites” value (Dd2-B2 late rings) was 32% and the “Hb levels within parasites” value [13] was “unchanged”. The “activity against liver-stage parasites” value [14] was “inactive”.
